Tests used:
[1] = test system: amastigote stage of T. cruzi; experiment: Activity against amastigote stage; format: cell-based, Trypanosoma cruzi; settings: CC50/IC50, murine macrophages vs amastigotes
[2] = Cytotoxicity on murine cells; format: cell-based; settings: mouse, J774A.1 macrophages
How it was run: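 J774A.1 macrophages, maintained in DMEM + 10% FBS at 37 °C and 5% CO2, seeded at 10^4/well and left until fully adherent. Serial dilutions of test compound were then added in RPMI 1640 instead of DMEM, whose colour disturbs alamarBlue fluorescence. After 24 h at 37 °C and 5% CO2, alamarBlue fluorescence was read.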

[3] = test system: epimastigotes of Trypanosoma cruzi (Y strain); experiment: Activity against epimastigote stage; format: cell-based; settings: CC50/IC50, murine macrophages vs epimastigotes
How it was run: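 Y-strain epimastigotes, maintained in LIT + 10% FBS at 26 °C, seeded at 10^5/well with serial dilutions of test compound and 10% alamarBlue. After 3 days (exponential growth), fluorescence was read and dying parasites were confirmed by microscopy. IC50 came from nonlinear regression. CC50 came from the J774A.1 alamarBlue assay, and SI = CC50/IC50.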

## O=C(Cn1ccnc1[N+](=O)[O-])NCc1ccccc1 [BENZ, benznidazole]
[1]
  Selectivity index against amastigote stage: 149.8
[2]
  CC50 at 24 h: 399.9 ± 1.4 µM
[3]
  Selectivity index (SI) against epimastigote stage: 57.8

— paper PMC10276036 (International Journal for Parasitology: Drugs and Drug …, 2023)
